Entries after “also recorded” stand apart in the source; their conditions may differ. Read-outs that look alike come from different tables or passages of the source.

Data on seven compounds can be found in paper PMC11031320 (Cell chemical biology, 2024).

For series [1], the system named is HsHsp90 NBD L122I/G125S/A126G and Q23N. As to the kind of experiment: FITC-GA competition, other HsHsp90 NBD variants. In kind it is binding, human. The note with it: compared to WT HsHsp90 NBD. Put shortly: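 Fluorescence polarization displacement of 1.0 nM FITC-geldanamycin from each His-tagged human Hsp90 NBD variant (25 nM). Buffer was 20 mM HEPES pH 7.3, KCl, MgCl2, Na2MoO4, DTT, 0.01% NP-40. Test compound was dosed at 0–10 μM with 1% final DMSO. Plates were held overnight at 4 °C in the dark, then read at Ex 480/Em 535. Percent bound was normalized to protein-only and protein-free tracer controls. At least 4 independent determinations.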

The test system of another series is P. berghei ANKA. The series is described as follows: Liver stage parasite load in HuH7 cells. Type of series: cell-based, Plasmodium berghei. To be noted: for EC50: Plasmodium berghei, Huh-7, 44 h, read-out: EC50, liver stage P. berghei; for relative P. berghei parasite load in HuH7 cells: at ~30 μM.
The test system of another series is P. falciparum 3D7. The series is described as follows: Asexual blood stage parasite inhibition assay. In kind it is cell-based. The note with it: Plasmodium falciparum, 3D7, 72 h, read-out: EC50, blood stage P. falciparum 3D7. Put shortly: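 Ring-stage 3D7 cultures (2% parasitemia, 1% hematocrit) were exposed to test compound at 0–50 μM (0.5% DMSO) for 72 h at 37 °C under 3% O2/5% CO2/92% N2. Controls were DMSO and quinacrine (1 μM). Cells were lysed in saponin/Triton X-100 buffer with 10X SYBR Green I and stained 24 h at RT in the dark. Fluorescence was read at Ex 485/Em 535 and normalized to controls. 2–3 replicates, 2–4 independent experiments.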

For series [2], the target named is T1, HsHsp90 (Homo sapiens, UniProt P07900). As to the kind of experiment: FITC-geldanamycin competitive binding assay.
The target in a further series is HsHsp90 NBD E25D/K112R (Homo sapiens, UniProt P07900, E25D/K112R). As to the kind of experiment: FITC-GA competition, salt bridge double mutant HsHsp90 NBD. Type of series: binding.
For the next series, the system named is P. falciparum proteasome. In kind it is biochemical, Plasmodium falciparum.
The next series concerns HuH7 cells. As to the kind of experiment: HuH7 host cell viability. In kind it is cell-based, human. The note with it: at 10 μM.
Series [3] deals with T2, PfHsp90 (Plasmodium falciparum, UniProt Q8IC05). The series is described as follows: FITC-geldanamycin competitive binding assay.
For series [4], the system named is PfHsp90. As to the kind of experiment: FITC-geldanamycin competitive binding assay. The note with it: ratio of HsHsp90 to PfHsp90 affinity.
The target in series [5] is wild-type (WT) HsHsp90 nucleotide-binding domain (NBD) (Homo sapiens, UniProt P07900). The series is described as follows: FITC-GA competition, wild-type HsHsp90 nucleotide-binding domain.
The test system of series [6] is P. falciparum gametocytes (NF54 peg4-tdTomato). As to the kind of experiment: Gametocyte inhibition assay. In kind it is cell-based. The note with it: Plasmodium falciparum.
The next series concerns 20S particles. The series is described as follows: Native gel in-gel Suc-LLVY-AMC hydrolysis, 20S band after SDS activation. Type of series: cell-based, Plasmodium falciparum.
The subject of the next series is 26S proteasome. The series is described as follows: Native gel in-gel Suc-LLVY-AMC hydrolysis, 26S band. In kind it is cell-based, Plasmodium falciparum.
Series [7] addresses T2, PfHsp90. The note with it: cited from earlier work.
Series [8] addresses T1, HsHsp90. The note with it: read-out: Kd of FITC-GA to full-length HsHsp90; cited from earlier work.
Setting [9] is: NF54, 24 h, read-out: early gametocyte viability.
The mark [10] stands for this setting: NF54, 240 h, read-out: late gametocyte viability.
[11] abbreviates: 10 μM, 3 hours, cycloheximide 50 μM co-treatment.
The mark [12] stands for this setting: lysate treated with epoxomicin vs DMSO.

By EC50 is commonly meant the concentration that produces a half-maximal response. As usually defined, the Ki is a measure of affinity in units of concentration, obtained from inhibition or displacement. As to `CCOC(=O)NCc1ccc(-n2c(-c3cc(C(C)C)c(O)cc3O)n[nH]c2=S)cc1` [BX-2819], the “change in affinity for other HsHsp90 NBD constructs” value in series [1] is “unaltered”. Moreover, the EC50 was found to be 1500 ± 410 nM with P. berghei ANKA and 740 ± 34 nM in the series on P. falciparum 3D7. Besides, the “relative P. berghei parasite load in HuH7 cells” value in the series with P. berghei ANKA is “near zero”. The Ki at HsHsp90 [2] stood at 49 ± 4.3 nM; on HsHsp90 NBD E25D/K112R, 13 ± 2.5 nM; at PfHsp90 [3], 24 ± 4.4 nM; in series [5], 19 ± 4 nM. Moreover, the “reaction rate compared to DMSO control” value in the series on P. falciparum proteasome (100 μM BX-2819 with 3 μM purified PfHsp90) was “not different from the DMSO control”. Moreover, the “Suc-LLVY-AMC hydrolysis in PfHsp90-treated samples” value in the series with P. falciparum proteasome (BX-2819 10–100 μM with PfHsp90 3 μM) is “reduced hydrolysis in a dose-dependent manner; also recorded: negated the increased rate”. Further, the “decrease of HuH7 viability” value in the series on HuH7 cells is reported as ≤ 50%. The “displacement of FITC-GA from PfHsp90” value at PfHsp90 [3] (BX-2819 10 μM) is recorded as “displaces FITC-GA”. In the series on PfHsp90 [4], the “selectivity to PfHsp90 over HsHsp90” value is given as 2.0 fold.

What is called viability is a read-out of living cells in per cent, often relative to untreated cells. `COC1=C2C[C@@H](C)C[C@H](OC)[C@H](O)[C@@H](C)/C=C(\C)[C@H](OC(N)=O)[C@@H](OC)/C=C\C=C(/C)C(=O)NC(=CC1=O)C2=O` [geldanamycin]: the viability at 1 µM in series [6] (setting [9]) is 37%; in series [6] (setting [10]), 71%. For the same compound, the viability at 10 µM in [6] (setting [9]) is 16%; in series [6] (setting [10]) it was 56%. Besides, the “latent 20S particles (after activation) compared to DMSO control” value in the series on 20S particles (setting [11]) came to 158%. The “proportion of active 26S proteasomes compared to DMSO control” value with 26S proteasome (setting [11]) was determined as 63%.

`CC(C)C[C@H](NC(=O)[C@H](Cc1ccccc1)NC(=O)c1cnccn1)B(O)O` [bortezomib]: the “Suc-LLVY-AMC hydrolysis in P. falciparum lysate” value in the series on P. falciparum proteasome (bortezomib 25 μM, 180 min, compared to DMSO) was “significantly reduced; also recorded: decreased total hydrolysis”.

For `CC[C@@H](C)Nc1cc(C(=O)NC2C[C@H]3CC[C@@H](C2)N3c2ccc(C(=O)C3CC3)cn2)c(C)cc1C(N)=O` (stereo partly drawn) [XL888], in series [1], the “change in affinity for other HsHsp90 NBD constructs” value is recorded as “no significant differences”. In addition, the values for the EC50 in the series on P. berghei ANKA and in the series with P. falciparum 3D7 were 240 ± 45 nM and 330 ± 110 nM, respectively. For the same compound, in the series on P. berghei ANKA, the “relative P. berghei parasite load in HuH7 cells” value is “near zero”. The Ki is 130 ± 30 nM on HsHsp90 [2], 9.6 ± 1.6 nM on HsHsp90 NBD E25D/K112R, 27 ± 7.8 nM at PfHsp90 [3] and 68 ± 23 nM in [5]. The “improvement in affinity to E25D/K112R double mutant compared to WT HsHsp90 NBD” value on HsHsp90 NBD E25D/K112R was 7 fold. The “decrease of HuH7 viability” value in the series on HuH7 cells is on record as ≤ 50%. For the same compound, the “selectivity to PfHsp90 over HsHsp90” value in the series on PfHsp90 [4] turned out to be 4.8 fold.

Usually Kd stands for the free concentration of one partner at which half of the binding sites on the other are occupied at equilibrium, for simple one-to-one binding. `CO[C@H]1/C=C\C=C(/C)C(=O)NC2=CC(=O)C(NCCCCCCNC(=S)Nc3ccc(-c4c5ccc(=O)cc-5oc5cc(O)ccc45)c(C(=O)O)c3)=C(C[C@@H](C)C[C@H](OC)[C@H](O)[C@@H](C)/C=C(\C)[C@@H]1OC(N)=O)C2=O` [FITC-GA]: the Kd on PfHsp90 [7] (read-out: Kd of FITC-GA to full-length PfHsp90) was 42 nM; on HsHsp90 [8] it was 23 nM.

As for `CC[C@H](C)[C@H](NC(=O)[C@H]([C@@H](C)CC)N(C)C(C)=O)C(=O)N[C@H](C(=O)N[C@@H](CC(C)C)C(=O)[C@@]1(C)CO1)[C@@H](C)O` [epoxomicin], the “activated 20S band” value with 20S particles (setting [12]) is listed as “reduced”. Besides, in the series on 26S proteasome (setting [12]), the 26S band entry is “reduced”.

`COc1ccc2c(c1)[nH]c1c(C)nccc12` [harmine]: the affinity result on PfHsp90 [7] is “micromolar”.
